Data taken from ChEMBL document CHEMBL1124154, “Polycyclic aryl- and heteroarylpiperazinyl imides as 5-HT1A receptor ligands and potential anxiolytic agents: synthesis and structure-activity relationship studies” (J Med Chem, 1988).

Legend:
[1] = target: T1, 5-hydroxytryptamine receptor 1A (Rattus norvegicus) (UniProt P19327); assay: In vitro inhibition of [3H]-8-hydroxy-2-(di-n-propylamino)tetralin binding to 5-hydroxytryptamine 1A receptor from rat hippocampal tissue; conditions: Hippocampus; concentration not given here
T1 sequence (whole entry): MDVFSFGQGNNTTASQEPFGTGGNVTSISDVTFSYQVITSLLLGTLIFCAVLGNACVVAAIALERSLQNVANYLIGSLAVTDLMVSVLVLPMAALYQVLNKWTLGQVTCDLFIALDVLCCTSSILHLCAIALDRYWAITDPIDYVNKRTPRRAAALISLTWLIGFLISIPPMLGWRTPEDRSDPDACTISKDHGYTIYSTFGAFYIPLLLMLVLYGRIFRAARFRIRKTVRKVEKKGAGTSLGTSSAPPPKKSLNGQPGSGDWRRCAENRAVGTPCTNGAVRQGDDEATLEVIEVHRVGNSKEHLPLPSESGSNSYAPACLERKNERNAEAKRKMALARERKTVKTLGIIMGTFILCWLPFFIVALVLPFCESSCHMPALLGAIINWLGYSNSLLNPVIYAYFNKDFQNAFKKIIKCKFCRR

[2] = target: D(2) dopamine receptor (Rattus norvegicus) (UniProt P61169); assay: In vitro inhibition of [3H]spiperone binding to dopamine receptor D2 from rat brain limbic tissue at 1 uM; assay type: tissue-based; conditions: Limbic system
Rattus norvegicus [3] = species on record: Rattus norvegicus; assay: Concentration required to produce 50% block in avoidance responding in conditioned avoidance response test in rat; assay type: functional
Procedure, shortened: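 Trained rats in shelf-jump and/or discrete-trial conditioned avoidance paradigms. Drug given ip or po to at least five rats per dose, with a control session before each drug run. Trials without avoidance (avoidance block) were counted per dose as a percentage of total trials, with control set at 100%. AB50 was taken from a least-squares dose-effect regression line.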

[4] = Ratio of ED50 stereotyped behavior in mice; assay type: functional
Mus musculus [5] = assay: Inhibition of apomorphine induced stereotyped behavior in mice after intraperitoneal administration; assay type: functional; conditions: ip
Procedure, shortened: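 Male CF-1 mice (20-25 g, acclimated ≥3 days) received ip compound in 0.25% Tween 80 at 1, 10, 30 and 60 mg/kg (six/dose), alongside vehicle controls. After 30 min they were challenged with apomorphine 1 mg/kg sc. Stereotypy was scored every 5 min and totaled over the 30-min session.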

Mus musculus [6] = assay: Inhibition of apomorphine induced climbing behavior in mice after intraperitoneal administration; assay type: functional; conditions: ip
Procedure, shortened: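 Male CF-1 mice (20-25 g), acclimated at least 3 days, received compound in 0.25% Tween 80 ip at 1, 10, 30 and 60 mg/kg (six/dose) or vehicle. 30 min later they were challenged with apomorphine 1 mg/kg sc. Climbing was scored every 5 min and totaled over 30 min.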

[7] = target: T1, 5-hydroxytryptamine receptor 1A (Rattus norvegicus); assay: In vitro inhibition of [3H]-8-hydroxy-2-(di-n-propylamino)tetralin binding to 5-hydroxytryptamine 1A receptor from rat hippocampal tissue at 1 uM; conditions: Hippocampus
[8] = target: T2, 5-hydroxytryptamine receptor 1A (Rattus norvegicus, UniProt P19327); assay: In vitro inhibition of [3H]-8-hydroxy-2-(di-n-propylamino)tetralin binding to 5-hydroxytryptamine 1A receptor from rat hippocampal tissue.
T2 sequence (P19327 whole entry): T1 sequence (whole entry)

Rattus norvegicus [9] = assay: Concentration required to produce 50% block in avoidance responding in conditioned avoidance response test in rat following peroral administration; assay type: functional
Procedure, shortened: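 Previously trained rats were given compound po at pretreatment time to at least five rats per dose in a conditioned avoidance paradigm (shelf-jump or discrete trial). A control session preceded each drug run. Trials without avoidance were counted as a % of total trials, with control set at 100%. AB50 came from a least-squares dose-effect regression line.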

[10] = target: D(2) dopamine receptor (Rattus norvegicus) (UniProt P61169); assay: In vitro inhibition of [3H]spiperone binding to Dopamine receptor D2 from rat brain limbic tissue at 10 uM; assay type: tissue-based; conditions: Limbic system
Mus musculus [11] = assay: Inhibition of apomorphine induced stereotyped behavior (i.p.); assay type: functional; conditions: ip
D(2) dopamine receptor = D(2) dopamine receptor (Rattus norvegicus, UniProt P61169); assay: In vitro inhibition of [3H]spiperone binding to Dopamine receptor D2 from rat brain limbic tissue; assay type: tissue-based, Limbic system
Procedure, shortened: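 Limbic tissue (nucleus accumbens, septum, olfactory tubercle) from Sprague-Dawley rats, washed membranes at 0.2-0.3 mg protein. Incubated with 0.3 nM [3H]spiroperidol and a range of drug concentrations, 10 min at 37 °C, in Tris buffer pH 7.1 with NaCl, KCl, CaCl2, ascorbate and pargyline. Filtered through GF/B and counted by scintillation. Nonspecific binding defined with 1 μM (+)-butaclamol.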

D(2) dopamine receptor (Rattus norvegicus), sequence (P61169 whole entry): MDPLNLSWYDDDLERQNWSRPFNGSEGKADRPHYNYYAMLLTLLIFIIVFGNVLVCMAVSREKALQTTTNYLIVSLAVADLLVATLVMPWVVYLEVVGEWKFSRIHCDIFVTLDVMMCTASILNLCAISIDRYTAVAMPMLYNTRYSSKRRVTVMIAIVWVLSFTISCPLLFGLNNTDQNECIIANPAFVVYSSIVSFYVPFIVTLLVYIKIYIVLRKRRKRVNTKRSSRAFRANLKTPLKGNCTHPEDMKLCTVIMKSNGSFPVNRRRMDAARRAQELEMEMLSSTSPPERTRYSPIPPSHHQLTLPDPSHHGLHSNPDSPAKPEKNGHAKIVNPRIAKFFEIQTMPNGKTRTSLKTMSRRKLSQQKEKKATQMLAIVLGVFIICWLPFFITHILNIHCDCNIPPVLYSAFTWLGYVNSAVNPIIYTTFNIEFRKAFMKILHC
D(2) dopamine receptor, sequence (P61169 whole entry): as above

| SMILES | inhibition [2] | AB50 (Rattus norvegicus [3]) | Ratio [4] | ED50 (Mus musculus [5]) | also measured |
| --- | --- | --- | --- | --- | --- |
| Cl.O=C1C2C3C=CC(C4CCC34)C2C(=O)N1CCCCN1CCN(c2ccc(C(F)(F)F)cn2)CC1 (configuration not stated) | 65% | >40 mg/kg |  |  | inhibition [1]: 72% |
| Cl.O=C1C2C3C=CC(C4CC34)C2C(=O)N1CCCCN1CCN(c2cnccn2)CC1 (configuration not stated) | 33% | 49 mg/kg | 2.35 | 33 mg/kg | ED50 (Mus musculus [6]): 14 mg/kg; inhibition [7]: 68% |
| Cl.O=C1C2C3C=CC(C4CCC34)C2C(=O)N1CCCCN1CCN(c2cnccn2)CC1 (configuration not stated) | 48% | 60 mg/kg | 2.1 | 32 mg/kg | ED50 (Mus musculus [6]): 15 mg/kg |
| O=C1c2ccccc2S(=O)(=O)N1CCCCN1CCN(c2ncccn2)CC1 [IPSAPIRONE] |  | 19 mg/kg |  |  | Ki [8]: 0.01 µM; AB50 (Rattus norvegicus [9]): 42 mg/kg |
| CC(C)=C1C2C=CC1C1C(=O)N(CCCCN3CCN(c4ncccn4)CC3)C(=O)C21.Cl (configuration not stated) |  | >40 mg/kg |  |  | inhibition [10]: 50% |
| COc1ccccc1N1CCN(CCCCN2C(=O)C3C4C=CC(C5CC45)C3C2=O)CC1.Cl (configuration not stated) |  | 40 mg/kg | 1 | 10 mg/kg | Ki [8]: 0.0013 µM; ED50 (Mus musculus [11]): 10 mg/kg; Ki (D(2) dopamine receptor): 0.016 µM |
| O=C1CC2(CCCC2)CC(=O)N1CCCCN1CCN(c2ncccn2)CC1 [BUSPIRONE] |  | 5 mg/kg |  |  | AB50 (Rattus norvegicus [9]): 32 mg/kg |
